Data: ChEMBL document CHEMBL1152467, “Pharmacokinetics and pharmacodynamics of piperaquine in a murine malaria model” (Antimicrob Agents Chemother, 2008)
The source made the active and inactive calls. No cut-off for these calls is given here.

Assays:
[1] = system: Plasmodium berghei; test: Antiparasitic activity as parasitaemia against Plasmodium berghei ANKA infected Swiss mice (Mus musculus) at 30 mg/kg intraperitoneal dose 64 hrs post infection; type: functional
How it was run: (§1)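 Male Swiss mice were infected i.p. with 10^7 P. berghei ANKA-parasitized erythrocytes. At 64 h (3-5% parasitemia) they received a single i.p. dose of piperaquine phosphate suspension: 300, 900 or 2,700 μg in 100 μl (about 10, 30, 90 mg/kg). Parasitemia came from May-Grünwald Giemsa tail-blood thin films, counting 30-100 fields (detection limit about 0.002%). Groups had 13-14 mice; controls had 8.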

[2] = system: Plasmodium berghei; test: Antiparasitic activity as reduced parasitaemia after 36 hrs against Plasmodium berghei ANKA infected Swiss mice (Mus musculus) at 30 mg/kg intraperitoneal dosed 64 hrs post infection; type: functional; how it was run: as §1
[3] = system: Plasmodium berghei; test: Antiparasitic activity as reduced parasitaemia against Plasmodium berghei ANKA infected Swiss mice (Mus musculus) at 90 mg/kg intraperitoneal dose 64 hrs post infection; type: functional, organism-based; parameters: dose 90 mg/kg; how it was run: as §1
[4] = system: Plasmodium berghei; test: Antiparasitic activity as reduced parasitaemia after 24 hrs against Plasmodium berghei ANKA infected Swiss mice (Mus musculus) at 30 mg/kg intraperitoneal dose 64 hrs post infection; type: functional, organism-based; parameters: dose 30 mg/kg; how it was run: as §1
[5] = system: Plasmodium berghei; test: Antiparasitic activity as reduced parasitaemia at day 3 against Plasmodium berghei ANKA infected Swiss mice (Mus musculus) at 30 mg/kg intraperitoneal dose 64 hrs post infection; type: functional, organism-based; parameters: dose 30 mg/kg; how it was run: as §1
[6] = system: Plasmodium berghei; test: Antiparasitic activity as reduced parasitaemia against Plasmodium berghei ANKA infected Swiss mice (Mus musculus) at 10 mg/kg intraperitoneal dose 64 hrs post infection; type: functional, organism-based; parameters: dose 10 mg/kg; how it was run: as §1
[7] = system: Plasmodium berghei; test: Antiparasitic activity as reduced parasitaemia against Plasmodium berghei ANKA infected Swiss mice (Mus musculus) at 30 mg/kg intraperitoneal dose 64 hrs post infection; type: functional, organism-based; parameters: dose 30 mg/kg; how it was run: as §1
[8] = AUC in healthy Swiss mouse at 90 mg/kg, ip; type: ADME, organism-based; parameters: dose 90 mg/kg, route intraperitoneal; details: plasma
How it was run: (§2)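 Uninfected male Swiss mice (6 weeks old) received a single i.p. dose of 2,700 μg piperaquine phosphate suspension (about 90 mg/kg). Cardiac-puncture blood was collected under pentobarbitone from n = 5 per time, 0 h to 25 days. Lithium heparin plasma was assayed by HPLC and normalized to a 90 mg/kg dose. Mean profiles were analysed noncompartmentally and by a two-compartment model (1/y2 weighting).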

[9] = Half life in healthy Swiss mouse at 90 mg/kg, ip; type: ADME, organism-based; parameters: dose 90 mg/kg, route intraperitoneal; details: in vivo; how it was run: as §2
[10] = Plasma concentration in Swiss mice (Mus musculus) infected with Plasmodium berghei ANKA at 90 mg/kg, intraperitoneally administered 64 hrs after infection measured after 30 days; type: ADME, organism-based; parameters: dose 90 mg/kg, route intraperitoneal; details: ip
How it was run: (§3)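 P. berghei ANKA-infected male Swiss mice (10^7 parasitized erythrocytes i.p.) got one i.p. dose of 2,700 μg piperaquine phosphate (about 90 mg/kg) in glycerol/phosphate buffer/polysorbate 80 suspension, 64 h post-inoculation. Cardiac blood was drawn from 5 mice per time point, 0 h to […]. Plasma piperaquine was measured by HPLC, with concentrations normalized to 90 mg/kg. Noncompartmental and two-compartment fits (1/y2 weighting) used group means.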

[11] = Terminal half life in Swiss mice (Mus musculus) infected with Plasmodium berghei ANKA at 90 mg/kg, intraperitoneally by two compartment model assay; type: ADME, organism-based; parameters: dose 90 mg/kg, route intraperitoneal; details: in vivo, ip, read-out: beta t1/2 (converted); how it was run: as §3
[12] = Terminal half life in adult human; type: ADME, organism-based; details: in vivo, read-out: beta t1/2 (converted)
[13] = Toxicity in mouse; type: organism-based; details: in vivo
[14] = Plasma concentration in Swiss mice (Mus musculus) infected with Plasmodium berghei ANKA at 90 mg/kg, intraperitoneally administered 64 hrs after infection measured after 60 days; type: ADME, organism-based; parameters: dose 90 mg/kg, route intraperitoneal; details: ip; how it was run: as §3
[15] = AUC in Swiss mice (Mus musculus) infected with Plasmodium berghei ANKA at 90 mg/kg, intraperitoneally administered 64 hrs after infection; type: ADME, organism-based; parameters: dose 90 mg/kg, route intraperitoneal; details: plasma, ip; how it was run: as §3
[16] = Plasma concentration in Swiss mice (Mus musculus) infected with Plasmodium berghei ANKA at 90 mg/kg, intraperitoneally administered 64 hrs after infection measured after 2 hrs; type: ADME, organism-based; parameters: dose 90 mg/kg, route intraperitoneal; details: ip; how it was run: as §3
[17] = Half life in Swiss mice (Mus musculus) infected with Plasmodium berghei ANKA at 90 mg/kg, intraperitoneally administered 64 hrs after infection; type: ADME, organism-based; parameters: dose 90 mg/kg, route intraperitoneal; details: in vivo, ip; how it was run: as §3
[18] = system: Plasmodium berghei; test: Antiparasitic activity as survival at day 30 against Plasmodium berghei ANKA infected Swiss mice (Mus musculus) at 30 mg/kg intraperitoneal dose 64 hrs post infection; type: functional
How it was run: (§4)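 Male Swiss mice (5–6 weeks) inoculated i.p. with 10^7 P. berghei ANKA-parasitized erythrocytes. At 64 h (3–5% parasitemia), each received a single i.p. 100 μl PQP suspension in 50% glycerol, 30% phosphate buffer (pH 7.1) and 20% polysorbate 80. Parasitemia was followed on tail-vein Giemsa smears. Mice were euthanized at >40% parasitemia or >10% weight loss within 24 h. Groups of 14 treated, 8 controls.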

[19] = system: Plasmodium berghei; test: Antiparasitic activity as survival at day 30 against Plasmodium berghei ANKA infected Swiss mice (Mus musculus) at 20-30 mg/kg intraperitoneal dose 64 hrs post infection; type: functional
[20] = system: Mus musculus; test: Apparent volume of distribution in Swiss mice (Mus musculus) infected with Plasmodium berghei ANKA at 90 mg/kg, intraperitoneally administered 64 hrs after infection; type: ADME, organism-based; parameters: dose 90 mg/kg, route intraperitoneal; details: in vivo, ip; how it was run: as §3
[21] = Initial half life in Swiss mice (Mus musculus) infected with Plasmodium berghei ANKA at 90 mg/kg, intraperitoneally by two compartment model assay; type: ADME, organism-based; parameters: dose 90 mg/kg, route intraperitoneal; details: in vivo, ip, read-out: alphat1/2 (converted); how it was run: as §3
[22] = system: Plasmodium berghei; test: Antiparasitic activity as survival at day 30 against Plasmodium berghei ANKA infected Swiss mice (Mus musculus) at 10 mg/kg intraperitoneal dose 64 hrs post infection; type: functional; how it was run: as §4
[23] = Terminal half life in human children; type: ADME, organism-based; details: in vivo, read-out: beta t1/2 (converted)
[24] = Terminal half life in healthy Swiss mouse at 90 mg/kg, ip by two compartment model assay; type: ADME, organism-based; parameters: dose 90 mg/kg, route intraperitoneal; details: in vivo, read-out: beta t1/2 (converted); how it was run: as §2
[25] = system: Plasmodium berghei; test: Antiparasitic activity as parasitaemia after 36 hrs against Plasmodium berghei ANKA infected Swiss mice (Mus musculus) at 90 mg/kg intraperitoneal dose 64 hrs post infection; type: functional; how it was run: as §1
[26] = Apparent clearance in Swiss mice (Mus musculus) infected with Plasmodium berghei ANKA at 90 mg/kg, intraperitoneally administered 64 hrs after infection; type: ADME, organism-based; parameters: dose 90 mg/kg, route intraperitoneal; details: in vivo, ip; how it was run: as §3
[27] = Initial half life in healthy Swiss mouse at 90 mg/kg, ip by two compartment model assay; type: ADME, organism-based; parameters: dose 90 mg/kg, route intraperitoneal; details: in vivo, read-out: alphat1/2 (converted); how it was run: as §2
[28] = system: Plasmodium berghei; test: Antimalarial activity against chloroquine-sensitive Plasmodium berghei by Peters 4 day test; details: 96 h
[29] = system: Mus musculus; test: Plasma concentration in Swiss mice (Mus musculus) infected with Plasmodium berghei ANKA at 90 mg/kg, intraperitoneally administered 64 hrs after infection measured after 2 to 7 days; type: ADME, organism-based; parameters: dose 90 mg/kg, route intraperitoneal; details: in vivo, ip; how it was run: as §3
[30] = system: Mus musculus; test: Apparent volume of distribution in healthy Swiss mouse at 90 mg/kg, ip; type: ADME, organism-based; parameters: dose 90 mg/kg, route intraperitoneal; details: in vivo; how it was run: as §2
[31] = Plasma concentration in Swiss mice (Mus musculus) infected with Plasmodium berghei ANKA at 90 mg/kg, intraperitoneally administered 64 hrs after infection measured after 36 hrs; type: ADME, organism-based; parameters: dose 90 mg/kg, route intraperitoneal; details: ip; how it was run: as §3
[32] = Apparent clearance in healthy Swiss mouse at 90 mg/kg, ip; type: ADME, organism-based; parameters: dose 90 mg/kg, route intraperitoneal; details: in vivo; how it was run: as §2
[33] = system: Plasmodium berghei; test: Antiparasitic activity as median survival time against Plasmodium berghei ANKA infected Swiss mice (Mus musculus) at 10 mg/kg intraperitoneal dose 64 hrs post infection; type: functional; how it was run: as §4
[34] = system: Plasmodium berghei; test: Antiparasitic activity as parasitaemia against Plasmodium berghei ANKA infected Swiss mice (Mus musculus) at 10 mg/kg intraperitoneal dose 64 hrs post infection; type: functional; how it was run: as §1
[35] = system: Plasmodium berghei; test: Antiparasitic activity as reduced parasitaemia at day 22-30 against Plasmodium berghei ANKA infected Swiss mice (Mus musculus) at 30 mg/kg intraperitoneal dose 64 hrs post infection; type: functional; parameters: scale not given: the % may be the effect or the level left; how it was run: as §1
[36] = system: Plasmodium berghei; test: Antiparasitic activity as median survival time after 30 days against Plasmodium berghei ANKA infected Swiss mice (Mus musculus) at 30 mg/kg intraperitoneal dose 64 hrs post infection; type: functional; how it was run: as §4
[37] = system: Plasmodium berghei; test: Antiparasitic activity as parasitaemia at day 60 against Plasmodium berghei ANKA infected Swiss mice (Mus musculus) at 90 mg/kg intraperitoneal dose 64 hrs post infection; type: functional; how it was run: as §1
[38] = system: Plasmodium berghei; test: Antiparasitic activity as mean parasitaemia after 22 days against Plasmodium berghei ANKA infected Swiss mice (Mus musculus) at 30 mg/kg intraperitoneal dose 64 hrs post infection; type: functional; how it was run: as §1
[39] = system: Plasmodium berghei; test: Antiparasitic activity as parasitaemia at day 16 against Plasmodium berghei ANKA infected Swiss mice (Mus musculus) at 90 mg/kg intraperitoneal dose 64 hrs post infection; type: functional; how it was run: as §1
[40] = system: Plasmodium berghei; test: Antiparasitic activity as parasitaemia after 4 days against Plasmodium berghei ANKA infected Swiss mice (Mus musculus) at 90 mg/kg intraperitoneal dose; type: functional; how it was run: as §1
[41] = system: Plasmodium berghei; test: Antiparasitic activity as peripheral parasitaemia 2 weeks after day 60 reinfection against Plasmodium berghei ANKA infected Swiss mice (Mus musculus) at 90 mg/kg intraperitoneal dose 64 hrs post infection; type: functional
How it was run: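 Swiss mice given a single i.p. 90 mg/kg piperaquine phosphate 64 h after P. berghei ANKA infection were reinoculated i.p. with 10^7 parasitized erythrocytes on day 60. Age-matched previously uninfected mice (untreated, vehicle, or drug on day 0) were inoculated alongside. Parasitemia was read daily from Giemsa-stained tail-blood films for 2 weeks.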

[42] = system: Plasmodium berghei; test: Antiparasitic activity as reduced parasitaemia after 36 hrs against Plasmodium berghei ANKA infected Swiss mice (Mus musculus) at 10 mg/kg intraperitoneal dosed 64 hrs post infection; type: functional
How it was run: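 Male Swiss mice (5–6 weeks) infected i.p. with 10^7 P. berghei ANKA-parasitized erythrocytes from BALB/c donor blood diluted in citrate-phosphate-dextrose. Single i.p. dose given at 64 h, suspended in 50% glycerol/30% phosphate buffer pH 7.1/20% polysorbate 80, 100 µl. n = 14; vehicle controls n = 8. Parasitemia counted on methanol-fixed, May-Grünwald Giemsa tail-vein smears, expressed as fold decline from predose level.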

Compound: C[C@H]1[C@@H](O)O[C@@H]2O[C@@]3(C)CC[C@H]4[C@H](C)CC[C@@H]1[C@@]24OO3 [ARTENIMOL]
- Activity [1]: 4.6%
- fold change (FC) [2]: 11.9

Compound: Clc1ccc2c(N3CCN(CCCN4CCN(c5ccnc6cc(Cl)ccc56)CC4)CC3)ccnc2c1
- Activity [3]: Active
- Activity [4]: Active
- Activity [5]: Active
- Activity [6]: Active
- Activity [7]: Active

Compound: Clc1ccc2c(N3CCN(CCCN4CCN(c5ccnc6cc(Cl)ccc56)CC4)CC3)ccnc2c1 [PIPERAQUINE]
- AUC [8]: 33500 ng·h/mL
- half-life [9]: 17.8 days
- concentration at 720 h [10]: > 10 ng/mL
- half-life [11]: 15.4 days
- half-life [12]: 23 days
- LD50 [13]: 1100 mg/kg
- concentration at 1440 h [14]: 3 ng/mL
- AUC at 64 h [15]: 27300 ng·h/mL
- concentration at 2 h [16]: 250 ng/mL
- half-life [17]: 16.1 days
- Activity [18]: 70%
- Activity [19]: 50%
- Vd [20]: 1059 L/kg
- half-life [21]: 0.35 days
- Activity [22]: 0%
- half-life [23]: 14 days
- half-life [24]: 20.7 days
- Activity [25]: 0.002%
- CL/F [26]: 31.7 mL/min/kg
- half-life [27]: 0.59 days
- ED50 [28]: 4.5 mg/kg
- Cp [29]: 20 ng/mL
- Vd [30]: 956 L/kg
- concentration at 36 h [31]: 45 ng/mL
- CL/F [32]: 25.8 mL/min/kg

Compound: Clc1ccc2c(N3CCN(CCCN4CCN(c5ccnc6cc(Cl)ccc56)CC4)CC3)ccnc2c1.O=P(O)(O)O [PIPERAQUINE PHOSPHATE]
- Activity [33]: 10 days
- Activity [34]: 1.5%
- Activity [35]: 0.1%
- Activity [36]: 54 days
- Activity [37]: < 0.1%
- Activity [38]: 11%
- Activity [39]: 1.8%
- Activity [40]: >10%
- Activity [41]: <1%
- fold change (FC) [42]: 12.8
